Published values collected from several papers.
Each line is one published result; the experiments were not run side by side.
Target: Casein kinase I isoform gamma-3 (CSNK1G3, Homo sapiens, UniProt Q9Y6M4)

| Compound | test | setting | quantity | value |
| --- | --- | --- | --- | --- |
| C[C@@]1(Cc2ccc(C#N)cc2)C(=O)N(c2cc(Cl)cc(Cl)c2)c2ncc(C(=O)NC3(c4nc(C5CCC5)no4)CC3)n21 | cell-free assay, competition with immobilised ligand | 1 µM | remaining binding | 100% |
| C[C@@H]1CCN(C(=O)CC#N)C[C@@H]1N(C)c1ncnc2[nH]ccc12 | cell-free assay, inhibitor | 0.5 µM | remaining signal | 101% |
| Cc1cc(NC(=O)c2cccc3cc(-c4cccc5[nH]nc(N)c45)ccc23)ccc1F | enzyme activity, inhibitor | 0.1 µM | activity vs control | 107% |
| Cn1c2c(c3ccc(Cl)c(Cl)c31)C(C#N)C1(CCCCC1)NC2=O (racemic) | thermal stability, DSF | 10 µM | ΔTm | -0.2 °C |
| CNC(=O)c1cc(Oc2ccc(NC(=O)Nc3ccc(Cl)c(C(F)(F)F)c3)cc2)ccn1 | enzyme activity, inhibitor | 10 µM | inhibition | 2% |
| Cc1ccc(C(=O)Nc2ccc(CN3CCN(C)CC3)c(C(F)(F)F)c2)cc1C#Cc1cnc2cccnn12 | enzyme activity, inhibitor | 23.5 nM | remaining activity | 97% |
| COc1cc(Nc2c(C#N)cnc3cc(OCCCN4CCN(C)CC4)c(OC)cc23)c(Cl)cc1Cl | cell-free assay | 0.5 µM | remaining signal | 98.3% |
| CC(C)(C)c1nc2c(s1)c1nc(N)ncc1c1ccc(NS(=O)(=O)c3c(F)cccc3F)c(F)c12 | enzyme activity, inhibitor, radiometric | 1 µM | remaining activity | 86% |
| COc1ccc2c(O[C@@H]3C[C@H]4C(=O)N[C@]5(C(=O)O)CC5/C=C\CCCCC[C@H](NC(=O)OC5CCCC5)C(=O)N4C3)cc(-c3csc(NC(=O)C(C)C)n3)nc2c1C (some centres unmarked) | cell-free assay, competition with immobilised ligand | 1 µM | remaining binding | 100% |
| F[C@@H]1CCN(c2nccc(-c3cnn4ncccc34)n2)C1 | binding | 1 µM | remaining binding | 86% |
| COc1cc2ncnc(Nc3ccc(F)c(Cl)c3)c2cc1OCCCN1CCOCC1 | cell-free assay | 0.5 µM | remaining signal | 103% |
| Nc1ncnc2occ(-c3ccc(NC(=O)Nc4cc(C(F)(F)F)ccc4F)cc3)c12 | cell-free assay, inhibitor | 20 µM | remaining signal | 11% |
| Cn1c2c(Cl)c(Cl)ccc2c2cn[nH]c(=O)c21 | thermal stability, DSF | 10 µM | ΔTm | -0.1 °C |
| COc1cc(Cl)c(C(=O)N[C@@H](CN[C@H]2CC[C@@H](N)CC2)Cc2ccc(C#N)cc2)cc1-c1ccc(CN[C@H](C)c2ccc(C)cc2)o1 | enzyme activity, inhibitor | 1 µM | remaining activity | 96% |
| O=C(O)[C@@H]1[C@@H](Cn2nnc3ccccc3c2=O)CC[C@H]1C(=O)c1ccc(OCCC2CCOCC2)cc1 | cell-free assay, competition with immobilised ligand | 1 µM | remaining binding | 100% |
| Cc1sc(C(=O)NC2COC2)cc1-n1cc(NC(=O)Nc2c(F)cccc2Cl)cn1 | enzyme activity, inhibitor | 10 µM | remaining activity | 91.3% |
| O=C(O)c1cc(-c2ccc(C3CCNCC3)cc2)c2ccc(-c3ccc(C(F)(F)F)cc3)cc2c1 | cell-free assay, competition with immobilised ligand | 1 µM | remaining binding | 100% |
| COc1cc2c(N3CCN(C(=O)Nc4ccc(OC(C)C)cc4)CC3)ncnc2cc1OCCCN1CCCCC1 | cell-free assay | 0.5 µM | remaining signal | 95% |
| C[C@@H](c1cccc(C#N)c1)n1cc(Cl)cc(C(N)=O)c1=N | cell-free assay, competition with immobilised ligand | 1 µM | remaining binding | 100% |
| Cc1ccc(Nc2nccc(N(C)c3ccc4c(C)n(C)nc4c3)n2)cc1S(N)(=O)=O | enzyme activity, inhibitor | 10 µM | inhibition | 18% |
| Cn1c2c(c3ccc(Cl)c(Cl)c31)C(C#N)C1(CCN(C(=O)OC(C)(C)C)CC1)NC2=O (racemic) | thermal stability, DSF | 10 µM | ΔTm | -0.1 °C |
| CO[C@@H](C)c1c(Nc2ccc([C@@H](N(C)C(=O)C3CCS(=O)(=O)CC3)C(F)(F)F)cc2)cnc2cc(Cl)nn12 | cell-free assay, competition with immobilised ligand | 1 µM | remaining binding | 71% |
| Cc1cnc(NC2CCOCC2)nc1-n1cnc(C(=O)NC(CN)c2cc(F)cc(Cl)c2)c1 (centres unmarked) | enzyme activity, inhibitor, radiometric | 1 µM | remaining activity | 33% |
| CNC(=O)Nc1ccc2c(c1)CC[C@@]21OC(=O)N(CC(=O)N(Cc2ccc(F)cc2)[C@@H](C)C(F)(F)F)C1=O | cell-free assay, competition with immobilised ligand | 1 µM | remaining binding | 84% |
| COc1cc2ncnc(Nc3ccc(Oc4ccccc4)c(C)c3C)c2cc1OC | enzyme activity, inhibitor | 1 µM | inhibition | 3% |
| Cn1c2c(c3ccc(Cl)c(Cl)c31)C(C#N)C1(CCNCC1)NC2=O (racemic) | thermal stability, DSF | 10 µM | ΔTm | 2.9 °C |
| O=C(NC[C@@H]1[C@H]2CN(C(=O)OCc3cc(C(F)(F)F)cc(C(F)(F)F)c3)C[C@@H]12)c1ccc2[nH]nnc2c1 | cell-free assay, competition with immobilised ligand | 1 µM | remaining binding | 89% |
| Cn1c2c(Cl)c(Cl)ccc2c2cc(N)[nH]c(=O)c21 | thermal stability, DSF | 10 µM | ΔTm | 0.1 °C |
| CN1CC(Oc2cnc(C#N)cc2-c2ccn3nc(NC(=O)C4CC4)cc3c2)C1 | enzyme activity, inhibitor | 1 µM | inhibition | 21% |
